Experimental data as given in ChEMBL document CHEMBL1149671, “Enantiopure five-membered cyclicdiamine derivatives as potent and selective inhibitors of factor Xa. Improving in vitro metabolic stability via core modifications” (Bioorg Med Chem Lett, 2007).

How the values were obtained:
Coagulation factor X = Coagulation factor X (Homo sapiens, UniProt P00742); assay: Inhibition of human factor 10a
Liver microsomes = assay: Metabolic stability in human liver microsomes assessed as microsomal intrinsic clearance rate; type: ADME, Microsome
How it was run: (§1)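 Human liver microsomes, 10-min incubation. Metabolic stability given as % compound remaining. Microsomal intrinsic clearance rate (nmol/min/mg) is based on the % remaining after 10 min.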

[1] = Cytotoxicity against HEK cells; type: cell-based; settings: Homo sapiens, HEK293
[2] = biological target: Vitamin K-dependent protein C (Homo sapiens, UniProt P04070); assay: Inhibition of human activated protein C
Coagulation factor XI = Coagulation factor XI (Homo sapiens, UniProt P03951); assay: Inhibition of human factor 11a
Coagulation factor VII = biological target: T1, Coagulation factor VII (Homo sapiens, UniProt P08709); assay: Inhibition of human factor 7a
T1 sequence (P08709 whole entry): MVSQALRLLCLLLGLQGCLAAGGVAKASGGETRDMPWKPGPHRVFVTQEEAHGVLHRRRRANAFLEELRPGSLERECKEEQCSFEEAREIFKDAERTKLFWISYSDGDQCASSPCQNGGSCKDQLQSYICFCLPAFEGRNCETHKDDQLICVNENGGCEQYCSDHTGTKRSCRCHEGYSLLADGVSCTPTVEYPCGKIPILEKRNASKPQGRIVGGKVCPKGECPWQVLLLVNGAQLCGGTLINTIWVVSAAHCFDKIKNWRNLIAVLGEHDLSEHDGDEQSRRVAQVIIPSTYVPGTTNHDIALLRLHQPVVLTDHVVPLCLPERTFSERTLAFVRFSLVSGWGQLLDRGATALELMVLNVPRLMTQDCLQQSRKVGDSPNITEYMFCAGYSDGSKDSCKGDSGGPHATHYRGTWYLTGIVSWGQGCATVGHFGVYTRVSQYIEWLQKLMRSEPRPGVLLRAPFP

[3] = Inhibition of human chymotrypsin
Plasma kallikrein = Plasma kallikrein (Homo sapiens, UniProt P03952); assay: Inhibition of human plasma kallikrein; type: cell-free
Trypsin = Trypsin (Homo sapiens, UniProt P07477+P07478+P35030); assay: Inhibition of human trypsin; type: protein assay
Prothrombin = Prothrombin (Homo sapiens, UniProt P00734); assay: Inhibition of human thrombin
Plasminogen = Plasminogen (Homo sapiens, UniProt P00747); assay: Inhibition of human Plasmin
[4] = biological target: Tissue-type plasminogen activator (Homo sapiens, UniProt P00750); assay: Inhibition of human tissue plasminogen activator
[5] = biological target: Urokinase-type plasminogen activator (Homo sapiens, UniProt P00749); assay: Inhibition of human urokinase
[6] = Permeability across Caco-2 cells; type: ADME, cell-based; settings: human, read-out: permeability
[7] = Clearance in dog at 0.5 mg/kg, iv; type: ADME, organism-based, Canis lupus familiaris; design: dose 0.5 mg/kg, route intravenous; settings: in vivo
How it was run: (§2)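 Dogs. Intravenous dose 0.5 mg/kg, used for clearance (L/kg/h), steady-state volume of distribution (L/kg) and iv half-life.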

[8] = Volume of distribution at steady state in dog at 0.5 mg/kg, iv; type: ADME, organism-based, Canis lupus familiaris; design: dose 0.5 mg/kg, route intravenous; settings: in vivo, read-out: Vdss; how it was run: as §2
[9] = Half life in dog at 0.5 mg/kg, iv; type: ADME, organism-based, Canis lupus familiaris; design: dose 0.5 mg/kg, route intravenous; settings: in vivo; how it was run: as §2
[10] = Half life in dog at 0.2 mg/kg, po; type: ADME, organism-based, Canis lupus familiaris; design: dose 0.2 mg/kg, route oral; settings: in vivo
[11] = Bioavailability in dog at 0.2 mg/kg, po; type: ADME, organism-based, Canis lupus familiaris; settings: in vivo; how it was run: as §2
[12] = Metabolic stability in human liver microsomes after 10 mins; type: ADME, Microsome; settings: read-out: Stability; how it was run: as §1

Chain of Plasminogen (P00747 97-580 limits assumed): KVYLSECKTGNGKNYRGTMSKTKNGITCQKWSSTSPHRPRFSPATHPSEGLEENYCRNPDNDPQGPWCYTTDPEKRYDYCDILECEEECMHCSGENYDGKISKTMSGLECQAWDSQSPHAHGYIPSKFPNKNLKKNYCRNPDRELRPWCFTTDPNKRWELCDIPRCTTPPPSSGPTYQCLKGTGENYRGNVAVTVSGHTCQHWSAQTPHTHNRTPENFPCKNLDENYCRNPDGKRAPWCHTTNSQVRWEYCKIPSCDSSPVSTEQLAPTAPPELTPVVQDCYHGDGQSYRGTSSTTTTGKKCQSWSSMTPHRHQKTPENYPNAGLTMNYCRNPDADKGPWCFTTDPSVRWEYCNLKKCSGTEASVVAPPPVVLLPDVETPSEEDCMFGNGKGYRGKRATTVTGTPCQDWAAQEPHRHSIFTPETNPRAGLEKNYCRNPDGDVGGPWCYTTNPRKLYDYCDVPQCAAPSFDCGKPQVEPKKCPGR
Chain of Plasminogen (P00747 581-810 limits assumed): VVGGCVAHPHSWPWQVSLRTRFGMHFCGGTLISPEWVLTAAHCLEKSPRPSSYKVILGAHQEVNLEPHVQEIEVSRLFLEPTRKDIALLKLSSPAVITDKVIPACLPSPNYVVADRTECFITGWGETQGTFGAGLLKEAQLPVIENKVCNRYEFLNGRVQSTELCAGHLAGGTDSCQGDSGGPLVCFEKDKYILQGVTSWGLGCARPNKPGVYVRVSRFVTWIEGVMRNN
Chain of Vitamin K-dependent protein C (P04070 43-197 limits assumed): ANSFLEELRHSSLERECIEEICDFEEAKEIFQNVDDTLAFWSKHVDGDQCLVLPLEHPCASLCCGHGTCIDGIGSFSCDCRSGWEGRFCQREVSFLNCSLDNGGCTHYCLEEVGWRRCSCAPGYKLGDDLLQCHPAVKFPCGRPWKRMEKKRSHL
Chain of Vitamin K-dependent protein C (P04070 212-461 limits assumed): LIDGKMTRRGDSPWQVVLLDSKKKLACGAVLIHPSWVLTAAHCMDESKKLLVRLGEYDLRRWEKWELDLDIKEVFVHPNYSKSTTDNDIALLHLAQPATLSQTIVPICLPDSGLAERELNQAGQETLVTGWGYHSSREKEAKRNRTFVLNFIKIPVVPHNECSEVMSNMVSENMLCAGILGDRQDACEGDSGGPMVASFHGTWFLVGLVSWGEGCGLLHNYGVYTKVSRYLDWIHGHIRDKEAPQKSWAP
Chain of Tissue-type plasminogen activator (P00750 whole entry): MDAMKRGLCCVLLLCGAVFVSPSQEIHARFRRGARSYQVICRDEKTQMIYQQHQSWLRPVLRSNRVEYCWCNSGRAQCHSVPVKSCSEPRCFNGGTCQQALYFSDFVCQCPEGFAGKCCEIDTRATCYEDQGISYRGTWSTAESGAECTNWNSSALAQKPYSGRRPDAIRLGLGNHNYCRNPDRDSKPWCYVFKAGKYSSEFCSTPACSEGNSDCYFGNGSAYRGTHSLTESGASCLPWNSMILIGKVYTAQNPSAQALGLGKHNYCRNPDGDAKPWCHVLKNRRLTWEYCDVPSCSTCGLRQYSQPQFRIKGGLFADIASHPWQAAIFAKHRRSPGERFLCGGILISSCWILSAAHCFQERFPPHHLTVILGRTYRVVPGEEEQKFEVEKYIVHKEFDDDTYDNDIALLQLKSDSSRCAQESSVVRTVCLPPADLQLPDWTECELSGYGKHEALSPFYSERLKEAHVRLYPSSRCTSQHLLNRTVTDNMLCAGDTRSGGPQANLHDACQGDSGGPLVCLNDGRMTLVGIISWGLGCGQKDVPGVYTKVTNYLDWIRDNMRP
Chain of Coagulation factor X (P00742 41-179 limits assumed): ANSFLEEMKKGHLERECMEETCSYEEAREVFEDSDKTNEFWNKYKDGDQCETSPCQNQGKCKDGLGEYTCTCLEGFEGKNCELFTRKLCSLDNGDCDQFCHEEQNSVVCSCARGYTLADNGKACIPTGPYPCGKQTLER
Chain of Coagulation factor X (P00742 235-488 limits assumed): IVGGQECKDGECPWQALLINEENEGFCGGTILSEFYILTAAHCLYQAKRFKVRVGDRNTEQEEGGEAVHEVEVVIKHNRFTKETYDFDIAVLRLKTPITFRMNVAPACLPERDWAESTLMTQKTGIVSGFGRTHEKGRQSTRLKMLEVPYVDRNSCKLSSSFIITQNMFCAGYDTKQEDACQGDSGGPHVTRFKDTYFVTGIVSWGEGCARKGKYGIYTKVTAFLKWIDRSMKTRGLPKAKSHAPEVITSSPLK
Chain of Plasma kallikrein (P03952 20-390 limits assumed): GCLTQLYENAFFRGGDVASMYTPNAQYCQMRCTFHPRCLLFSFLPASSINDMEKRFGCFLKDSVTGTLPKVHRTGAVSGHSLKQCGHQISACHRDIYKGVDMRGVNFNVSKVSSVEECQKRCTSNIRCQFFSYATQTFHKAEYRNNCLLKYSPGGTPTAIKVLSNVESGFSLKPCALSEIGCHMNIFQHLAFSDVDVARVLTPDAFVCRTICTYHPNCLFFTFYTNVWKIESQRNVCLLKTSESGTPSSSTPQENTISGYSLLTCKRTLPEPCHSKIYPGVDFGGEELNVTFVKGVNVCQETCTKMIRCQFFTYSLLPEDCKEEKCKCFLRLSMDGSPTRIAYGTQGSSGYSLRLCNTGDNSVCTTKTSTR
Chain of Plasma kallikrein (P03952 391-638 limits assumed): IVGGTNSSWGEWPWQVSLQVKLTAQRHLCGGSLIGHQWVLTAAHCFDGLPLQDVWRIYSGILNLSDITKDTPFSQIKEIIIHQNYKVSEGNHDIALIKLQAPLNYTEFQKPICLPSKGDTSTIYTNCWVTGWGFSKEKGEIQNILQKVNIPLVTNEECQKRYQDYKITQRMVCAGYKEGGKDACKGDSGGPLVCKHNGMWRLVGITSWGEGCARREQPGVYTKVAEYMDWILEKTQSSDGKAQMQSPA
Chain of Coagulation factor XI (P03951 19-387 limits assumed): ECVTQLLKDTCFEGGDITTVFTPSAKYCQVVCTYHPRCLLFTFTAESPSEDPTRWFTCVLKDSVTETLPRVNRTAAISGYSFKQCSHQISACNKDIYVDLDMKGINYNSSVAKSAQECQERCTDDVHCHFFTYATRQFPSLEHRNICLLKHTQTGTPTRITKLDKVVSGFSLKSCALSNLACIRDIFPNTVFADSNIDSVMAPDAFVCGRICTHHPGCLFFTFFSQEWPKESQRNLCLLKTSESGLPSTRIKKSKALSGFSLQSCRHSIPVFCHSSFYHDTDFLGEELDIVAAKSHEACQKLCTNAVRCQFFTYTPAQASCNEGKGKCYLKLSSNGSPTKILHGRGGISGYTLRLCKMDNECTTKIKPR
Chain of Coagulation factor XI (P03951 388-625 limits assumed): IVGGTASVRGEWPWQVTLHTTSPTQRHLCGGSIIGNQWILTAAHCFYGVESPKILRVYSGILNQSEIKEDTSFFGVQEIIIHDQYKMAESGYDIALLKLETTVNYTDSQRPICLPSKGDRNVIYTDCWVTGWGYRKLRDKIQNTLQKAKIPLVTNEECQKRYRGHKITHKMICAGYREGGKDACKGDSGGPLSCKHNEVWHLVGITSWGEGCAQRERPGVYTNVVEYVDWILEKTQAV

O=C(N[C@H]1CN(C(=O)OCC2c3ccccc3-c3ccccc32)C[C@H]1NC(=O)c1ccc(Cl)s1)c1ccc(-n2ccccc2=O)cc1
Ki (Coagulation factor X): 0.0045 µM

O=C(N[C@H]1CNC[C@H]1NC(=O)c1ccc2c(Cl)c[nH]c2c1)c1ccc(-n2ccccc2=O)cc1
Ki (Coagulation factor X): 0.018 µM

CS(=O)(=O)N1C[C@H](NC(=O)c2ccc(-n3ccccc3=O)cc2)[C@H](NC(=O)c2ccc(Cl)s2)C1
Ki (Coagulation factor X): 0.00044 µM
CL (Liver microsomes): 0 nmol/mg/min
IC50 [1]: > 100 µM

O=C(N[C@@H]1Cc2ccccc2[C@@H]1NC(=O)c1ccc(Cl)s1)c1ccc(-n2ccccc2=O)cc1
Ki (Coagulation factor X): 0.23 µM

O=C(N[C@H]1Cc2ccccc2[C@H]1NC(=O)c1ccc(-n2ccccc2=O)cc1)c1ccc2c(Cl)c[nH]c2c1
Ki (Coagulation factor X): 0.0079 µM

COC(=O)[C@H]1C[C@H](NC(=O)c2ccc(-n3ccccc3=O)cc2)[C@H](NC(=O)c2ccc(Cl)s2)C1
Ki (Coagulation factor X): 0.00053 µM

CC(=O)N1C[C@H](NC(=O)c2ccc(-n3ccccc3=O)cc2)[C@H](NC(=O)c2ccc(Cl)s2)C1
Ki [2]: > 21 µM
Ki (Coagulation factor X): 0.00058 µM
CL (Liver microsomes): 0 nmol/mg/min
IC50 [1]: > 100 µM
Ki (Coagulation factor XI): 10.2 µM
Ki (Coagulation factor VII): > 11 µM
Ki [3]: > 20 µM
Ki (Plasma kallikrein): > 6 µM
Ki (Trypsin): > 5 µM
Ki (Prothrombin): 5.44 µM
Ki (Plasminogen): > 22 µM
Ki [4]: > 21 µM
Ki [5]: > 14 µM
Papp [6]: < 1.5 ×10⁻⁶ cm/s
clearance [7]: 30 mL/min/kg
Vd [8]: 2.4 L/kg
half-life [9]: 48 min
half-life [10]: 48 min
bioavailability [11]: 5%

O=C(N[C@H]1C[C@H](CO)C[C@H]1NC(=O)c1ccc(Cl)s1)c1ccc(-n2ccccc2=O)cc1
Ki [2]: > 21 µM
Ki (Coagulation factor X): 0.00056 µM
Ki (Coagulation factor VII): > 11 µM
Ki [3]: > 20 µM
Ki (Plasma kallikrein): > 10.8 µM
Ki (Trypsin): > 5 µM
Ki (Plasminogen): > 22 µM
Ki [4]: > 21 µM
Ki [5]: > 14 µM
remaining at 10 min [12]: 100%

CC(=O)N1C[C@H](NC(=O)c2ccc(-n3ccccc3=O)cc2)[C@H](NC(=O)c2ccc3c(Cl)c[nH]c3c2)C1
Ki (Coagulation factor X): 0.0039 µM

CCC(=O)N1C[C@H](NC(=O)c2ccc(-n3ccccc3=O)cc2)[C@H](NC(=O)c2ccc(Cl)s2)C1
Ki (Coagulation factor X): 0.002 µM
IC50 [1]: > 100 µM

O=C(N[C@H]1Cc2ccccc2[C@H]1NC(=O)c1ccc(Cl)s1)c1ccc(-n2ccccc2=O)cc1
Ki (Coagulation factor X): 0.027 µM

CN(C)C(=O)[C@H]1C[C@H](NC(=O)c2ccc(-n3ccccc3=O)cc2)[C@H](NC(=O)c2ccc(Cl)s2)C1
Ki (Coagulation factor X): 0.0021 µM

O=C(N[C@H]1CNC[C@H]1NC(=O)c1ccc(Cl)s1)c1ccc(-n2ccccc2=O)cc1
Ki (Coagulation factor X): 0.0095 µM
CL (Liver microsomes): 0 nmol/mg/min
IC50 [1]: > 100 µM

O=C(N[C@H]1CCC[C@H]1NC(=O)c1ccc(Cl)s1)c1ccc(-n2ccccc2=O)cc1
clearance (Liver microsomes): 0.063 nmol/min/mg
Papp [6]: 9.2 ×10⁻⁶ cm/s
clearance [7]: 11.7 mL/min/kg
Vd [8]: 0.8 L/kg
half-life [9]: 42 min
half-life [10]: 42 min
bioavailability [11]: 60%
remaining at 10 min [12]: 79%

O=C(N[C@@H]1c2ccccc2C[C@@H]1NC(=O)c1ccc(Cl)s1)c1ccc(-n2ccccc2=O)cc1
Ki (Coagulation factor X): 10.9 µM

COC(=O)N1C[C@H](NC(=O)c2ccc(-n3ccccc3=O)cc2)[C@H](NC(=O)c2ccc(Cl)s2)C1
Ki (Coagulation factor X): 0.00074 µM
CL (Liver microsomes): 0 nmol/mg/min
IC50 [1]: > 100 µM

O=C(N[C@H]1c2ccccc2C[C@H]1NC(=O)c1ccc(Cl)s1)c1ccc(-n2ccccc2=O)cc1
Ki (Coagulation factor X): 0.00027 µM
remaining at 10 min [12]: 32%

CC(C)S(=O)(=O)N1C[C@H](NC(=O)c2ccc(-n3ccccc3=O)cc2)[C@H](NC(=O)c2ccc(Cl)s2)C1
Ki (Coagulation factor X): 0.0017 µM
IC50 [1]: > 100 µM

CCS(=O)(=O)N1C[C@H](NC(=O)c2ccc(-n3ccccc3=O)cc2)[C@H](NC(=O)c2ccc(Cl)s2)C1
Ki [2]: > 21 µM
Ki (Coagulation factor X): 0.00064 µM
CL (Liver microsomes): 0 nmol/mg/min
IC50 [1]: > 100 µM
Ki (Coagulation factor XI): 6.68 µM
Ki (Coagulation factor VII): > 11 µM
Ki [3]: > 20 µM
Ki (Plasma kallikrein): > 10.8 µM
Ki (Trypsin): > 5 µM
Ki (Prothrombin): 3.95 µM
Ki (Plasminogen): > 22 µM
Ki [4]: > 21 µM
Ki [5]: > 14 µM
Papp [6]: < 1.5 ×10⁻⁶ cm/s
clearance [7]: 25 mL/min/kg
Vd [8]: 1.1 L/kg
half-life [9]: 42 min
half-life [10]: 78 min
bioavailability [11]: 16%

COC(=O)C1C[C@H](NC(=O)c2ccc(-n3ccccc3=O)cc2)[C@H](NC(=O)c2ccc(Cl)s2)C1 (some centres undefined)
Ki (Coagulation factor X): 0.00039 µM

CC(C)C(=O)N1C[C@H](NC(=O)c2ccc(-n3ccccc3=O)cc2)[C@H](NC(=O)c2ccc(Cl)s2)C1
Ki (Coagulation factor X): 0.0013 µM
CL (Liver microsomes): 0 nmol/mg/min
IC50 [1]: > 100 µM
